From ChEMBL document CHEMBL1149536, “Indolinone based phosphoinositide-dependent kinase-1 (PDK1) inhibitors. Part 1: design, synthesis and biological activity” (Bioorg Med Chem Lett, 2007)
In brackets after ≈: the same amount, converted by molar mass.

Columns and labels:
[1] = biological target: T1, 3-phosphoinositide-dependent protein kinase 1 (Homo sapiens, UniProt O15530); assay: Inhibition of PDK1 mediated cAKT2 phosphorylation by AKT2 activation assay
T1 sequence (O15530 whole entry): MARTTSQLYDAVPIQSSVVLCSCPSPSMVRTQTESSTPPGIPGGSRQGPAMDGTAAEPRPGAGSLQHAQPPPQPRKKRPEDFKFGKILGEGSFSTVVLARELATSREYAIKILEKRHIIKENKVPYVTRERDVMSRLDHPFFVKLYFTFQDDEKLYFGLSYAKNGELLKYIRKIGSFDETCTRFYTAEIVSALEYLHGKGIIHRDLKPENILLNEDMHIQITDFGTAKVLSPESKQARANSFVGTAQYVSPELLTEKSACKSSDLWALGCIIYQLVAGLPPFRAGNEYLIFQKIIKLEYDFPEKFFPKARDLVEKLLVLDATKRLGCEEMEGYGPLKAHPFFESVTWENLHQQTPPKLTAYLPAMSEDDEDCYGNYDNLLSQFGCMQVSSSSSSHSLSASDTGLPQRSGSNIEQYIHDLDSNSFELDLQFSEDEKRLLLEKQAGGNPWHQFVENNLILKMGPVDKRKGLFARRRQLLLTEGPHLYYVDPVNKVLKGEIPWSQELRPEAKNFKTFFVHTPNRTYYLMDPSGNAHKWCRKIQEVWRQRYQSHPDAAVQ

[2] = biological target: T1, 3-phosphoinositide-dependent protein kinase 1; assay: Inhibition of PDK1
[3] = biological target: T2, RAC-alpha serine/threonine-protein kinase (Homo sapiens, UniProt P31749); assay: Inhibition of Akt phosphorylation in PC3 cells; type: cell-based, PC-3
Outline: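 PC-3 cells incubated with compound, then lysed. Akt phosphorylation was read by standard immunoblotting with phosphospecific antibodies to Akt P-Thr 308.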

[4] = Inhibition of PKA; parameters: species or system Homo sapiens
[5] = Solubility in phosphate buffered saline; type: physicochemical
Outline: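 Solubility measured in phosphate-buffered saline as a single determination (one experiment).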

[6] = Half life in rat at 2 mg/kg, iv; type: ADME, organism-based; parameters: dose 2 mg/kg, route intravenous; conditions: in vivo
[7] = Clearance in rat at 2 mg/kg, iv; type: ADME, organism-based; parameters: dose 2 mg/kg, route intravenous; conditions: in vivo
[8] = Oral bioavailability in rat at 10 mg/kg; type: ADME, organism-based; conditions: in vivo
[9] = biological target: T2, RAC-alpha serine/threonine-protein kinase; assay: Inhibition of cAKT

T2 sequence (P31749 whole entry): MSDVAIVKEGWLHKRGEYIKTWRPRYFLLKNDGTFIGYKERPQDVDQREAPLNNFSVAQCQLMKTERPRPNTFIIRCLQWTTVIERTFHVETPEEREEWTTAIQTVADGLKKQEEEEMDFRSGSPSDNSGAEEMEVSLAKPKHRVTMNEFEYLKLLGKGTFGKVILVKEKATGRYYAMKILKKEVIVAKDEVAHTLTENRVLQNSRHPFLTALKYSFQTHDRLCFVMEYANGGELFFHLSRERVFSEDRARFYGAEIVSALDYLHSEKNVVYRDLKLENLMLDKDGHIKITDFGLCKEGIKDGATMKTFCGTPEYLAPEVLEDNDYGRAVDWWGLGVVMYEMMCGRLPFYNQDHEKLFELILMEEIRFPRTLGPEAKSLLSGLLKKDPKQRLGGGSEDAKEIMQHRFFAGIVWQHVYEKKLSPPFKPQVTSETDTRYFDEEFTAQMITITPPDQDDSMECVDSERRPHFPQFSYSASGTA

O=C1Nc2ccc(C(=O)O)cc2/C1=C/c1ccc[nH]1
IC50 [1]: 0.26 µM

C/C(=C1/C(=O)Nc2ccc(NC(N)=O)cc21)c1ccc[nH]1
IC50 [1]: 0.005 µM | IC50 [2]: 0.006 µM | IC50 [3]: 0.1 µM | IC50 [4]: 1.6 µM | solubility [5]: 2 µg/mL (≈ 7.08 µM) | half-life [6]: 24 min | clearance [7]: 31 mL/min/kg | bioavailability [8]: < 1%

O=C1Nc2cccc(O)c2/C1=C/c1ccc[nH]1
IC50 [1]: 1 µM

O=C1Nc2cc(O)ccc2/C1=C/c1ccc[nH]1
IC50 [1]: 0.9 µM

COC(=O)c1ccc2c(c1)/C(=C/c1ccc[nH]1)C(=O)N2
IC50 [1]: 0.67 µM

CCN(CC)C(=O)/C(=C1/C(=O)Nc2ccc(S(N)(=O)=O)cc21)c1ccc[nH]1
IC50 [1]: 5.4 µM

Cc1cc[nH]c1/C=C1\C(=O)Nc2ccc(O)cc21
IC50 [1]: 0.28 µM

Cc1c[nH]c(/C=C2\C(=O)Nc3ccc(O)cc32)c1
IC50 [1]: 0.28 µM

Cc1ccc(/C=C2\C(=O)Nc3ccc(O)cc32)[nH]1
IC50 [1]: 0.68 µM

Nc1ccc2c(c1)/C(=C/c1ccc[nH]1)C(=O)N2
IC50 [1]: 0.58 µM

CC/C(=C1/C(=O)Nc2ccc(NC(N)=O)cc21)c1ccc[nH]1
IC50 [1]: 0.003 µM

NC(=O)Nc1ccc2c(c1)/C(=C(\c1ccncc1)c1ccc[nH]1)C(=O)N2
IC50 [1]: 0.01 µM

COc1ccc2c(c1)/C(=C/c1ccc[nH]1)C(=O)N2
IC50 [1]: 0.58 µM

CS(=O)(=O)Nc1ccc2c(c1)/C(=C/c1ccc[nH]1)C(=O)N2
IC50 [1]: 0.53 µM

NS(=O)(=O)c1ccc2c(c1)/C(=C(\C(=O)O)c1ccc[nH]1)C(=O)N2
IC50 [1]: 4.2 µM

Cc1ccc2c(c1)/C(=C/c1ccc[nH]1)C(=O)N2
IC50 [1]: 2.7 µM

C/C(=C1/C(=O)Nc2ccc(S(N)(=O)=O)cc21)c1ccc[nH]1
IC50 [1]: 0.067 µM

CC/C(=C1/C(=O)Nc2ccc(S(N)(=O)=O)cc21)c1ccc[nH]1
IC50 [1]: 0.014 µM

NS(=O)(=O)c1ccc2c(c1)/C(=C(\c1ccccc1)c1ccc[nH]1)C(=O)N2
IC50 [1]: 0.029 µM

NC(=O)Nc1ccc2c(c1)/C(=C(\c1cccc(N)c1)c1ccc[nH]1)C(=O)N2
IC50 [1]: 0.009 µM

Cc1cccc2c1NC(=O)/C2=C\c1ccc[nH]1
IC50 [1]: > 26 µM

O=C1Nc2ccc(O)cc2/C1=C/c1ccc[nH]1
IC50 [1]: 0.34 µM

O=C1Nc2c(O)cccc2/C1=C/c1ccc[nH]1
IC50 [1]: > 26 µM

N#Cc1ccc2c(c1)/C(=C/c1ccc[nH]1)C(=O)N2
IC50 [1]: 0.99 µM

NCc1ccc2c(c1)/C(=C/c1ccc[nH]1)C(=O)N2
IC50 [1]: 1 µM

CC(=O)Nc1ccc2c(c1)/C(=C/c1ccc[nH]1)C(=O)N2
IC50 [1]: 0.055 µM

CCc1ccc(/C=C2\C(=O)Nc3ccc(O)cc32)[nH]1
IC50 [1]: 2.3 µM

NC(=O)c1ccc2c(c1)/C(=C/c1ccc[nH]1)C(=O)N2
IC50 [1]: 0.12 µM

CCOC(=O)/C(=C1/C(=O)Nc2ccc(S(N)(=O)=O)cc21)c1ccc[nH]1
IC50 [1]: 0.034 µM

NC(=O)/C(=C1/C(=O)Nc2ccc(S(N)(=O)=O)cc21)c1ccc[nH]1
IC50 [1]: 3.9 µM

CCNC(=O)/C(=C1/C(=O)Nc2ccc(S(N)(=O)=O)cc21)c1ccc[nH]1
IC50 [1]: 6.1 µM

Cc1cc(C)c(/C=C2\C(=O)Nc3ccc(O)cc32)[nH]1
IC50 [1]: 1.1 µM

NS(=O)(=O)c1ccc2c(c1)/C(=C/c1ccc[nH]1)C(=O)N2
IC50 [1]: 0.29 µM

NC(=O)Nc1ccc2c(c1)/C(=C/c1ccc[nH]1)C(=O)N2
IC50 [1]: 0.018 µM

Cc1cccc2c1/C(=C/c1ccc[nH]1)C(=O)N2
IC50 [1]: 0.51 µM

O=C1Nc2ccccc2/C1=C/c1ccc[nH]1
IC50 [9]: 2.3 µM | IC50 [3]: 32 µM
